Measured values: ChEMBL document CHEMBL1140709, “Design, synthesis, and biological evaluation of (E)-styrylbenzylsulfones as novel anticancer agents” (J Med Chem, 2008)
The source made the active and inactive calls. The calls are words filed in the database; no cut-off is given here.

Columns and labels:
[1] = test system: BT-20; assay: Growth inhibition of human BT20 after 3 weeks by soft agar colony formation assay; format: functional, cell-based
Procedure, shortened: (§1)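 Noble agar: 0.8% bottom layer; cells (1.0 × 10⁵ for MIA-PaCa-2) in medium with compound at various concentrations, mixed into 0.4% top agar. Each concentration in triplicate; 3 weeks at 37 °C, 5% CO₂. Stained with 0.05% nitroblue tetrazolium for 48 h and colonies photographed.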

[2] = test system: BT-20; assay: Antitumor activity against human BT20 cells by trypan blue exclusion assay; format: functional, cell-based
Procedure, shortened: (§2)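 Tumour cells were grown in DMEM or RPMI with 10% fetal bovine serum and 1 unit/mL penicillin-streptomycin. They were seeded in six-well dishes at 1.0 × 10⁵ cells/mL/well, and compound was added 24 h later over a range of concentrations. After 96 h of exposure, viable cells in duplicate wells were counted by trypan blue exclusion.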

[3] = test system: DU-145; assay: Antitumor activity against AR-negative human DU145 cells by trypan blue exclusion assay; format: functional, cell-based; procedure, shortened: as §2
[4] = Antitumor activity against human H157 cells by trypan blue exclusion assay; format: functional, cell-based; conditions: NCI-H157; procedure, shortened: as §2
[5] = test system: DLD-1; assay: Antitumor activity against human DLD1 cells by trypan blue exclusion assay; format: functional, cell-based; procedure, shortened: as §2
[6] = test system: Mus musculus; assay: Hematotoxicity in CD1 mouse at 100 mg/kg, iv; format: organism-based; set-up: dose 100 mg/kg, route intravenous; conditions: in vivo
Procedure, shortened: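 CD-1 mice received 200 µL iv of PBS or drug (10 mg/mL; 100 mg/kg). Bone marrow was taken from femur and tibia 12, 24 or 48 h later. Cells were cultured in duplicate in methylcellulose with stem cell factor 50 ng/mL, IL-3 10 ng/mL, IL-6 10 ng/mL, transferrin 200 µg/mL and erythropoietin 3 units/mL. Total, myeloid and lymphoid colony-forming units were counted after 1 week.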

[7] = test system: Rattus norvegicus; assay: Hematotoxicity in rat at 100 mg/kg, iv; format: organism-based; set-up: dose 100 mg/kg, route intravenous; conditions: in vivo
Procedure, shortened: (§3)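 Rats were given the water-soluble phosphate form iv in single-dose and repeat-dose (28 daily injections) toxicology studies, with biochemical and cellular analysis.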

[8] = test system: Mus musculus; assay: Effect on liver damage in CD1 mouse at 100 mg/kg, iv; format: ADME, organism-based; set-up: dose 100 mg/kg, route intravenous; conditions: in vivo
[9] = test system: Mus musculus; assay: Neurotoxicity in CD1 mouse at 100 mg/kg, iv; format: toxicity, organism-based; set-up: dose 100 mg/kg, route intravenous; conditions: in vivo
[10] = test system: Rattus norvegicus; assay: Effect on liver damage in rat at 100 mg/kg, iv; format: ADME, organism-based; set-up: dose 100 mg/kg, route intravenous; conditions: in vivo; procedure, shortened: as §3
[11] = test system: Rattus norvegicus; assay: Neurotoxicity in rat at 100 mg/kg, iv; format: toxicity, organism-based; set-up: dose 100 mg/kg, route intravenous; conditions: in vivo; procedure, shortened: as §3
[12] = test system: DU-145; assay: Growth inhibition of human DU145 after 3 weeks by soft agar colony formation assay; format: functional, cell-based; procedure, shortened: as §1
[13] = test system: MIA PaCa-2; assay: Growth inhibition of human MiaPaCa2 cells after 3 weeks by soft agar colony formation assay; format: functional, cell-based; procedure, shortened: as §1
[14] = test system: BT-20; assay: Antitumor activity against human BT20 xenografted athymic NCR-nu/nu mouse at 50 mg/kg, ip after 22 days

With COc1cc(OC)c(/C=C/S(=O)(=O)Cc2ccc(OC)c(OP(=O)([O-])O)c2)c(OC)c1.[Na+] the Activity [1] was “Dose-dependent effect”, the IC50 [2] was 5 nM and the IC50 [3] was 2.5 nM. The IC50 [4] was 7 nM, the IC50 [5] was 7 nM and the Activity [6] was “Non-toxic”. For the same molecule, the Activity [7] was “Non-toxic”, the Activity [8] was “Non-toxic” and the Activity [9] was “Non-toxic”. For the same molecule, the Activity [10] was “Non-toxic”, the Activity [11] was “Non-toxic” and the Activity [12] was “Dose-dependent effect”. The Activity [13] was “Dose-dependent effect” and the Activity [14] was “Active”.
